Data taken from ChEMBL document CHEMBL5058577, “EUbOPEN Chemogenomics Library 2 (Multiplex)” (2022).

System: U2OS
Experiment: Multiplex assay against U2OS
Type: toxicity, cell-based
Details: human
In short: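 Compound was added to live cells that had been stained at seeding with Hoechst33342, BioTracker Green Microtubule Cytoskeleton Dye, MitoTracker Red and Annexin V Alexa Fluor 680, and imaging followed on a CQ1 microscope at 37°C and 5% CO2. CellPathfinder machine-learning gating divided cells into Hoechst high-intensity objects or normal cells, normal cells into healthy, pyknosed or fragmented nuclei, and pyknosed cells into mitotic or apoptotic. Tubulin, mitochondrial-mass and membrane-permeability phenotypes are per cents of healthy-nucleus cells.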

[1] = 12 h, 1 µM, compound concentration 1 uM, replicate 1
[2] = 12 h, 1 µM, compound concentration 1 uM, replicate 2
[3] = 12 h, 10 µM, compound concentration 10 uM, replicate 1
[4] = 12 h, 10 µM, compound concentration 10 uM, replicate 2
[5] = 24 h, 1 µM, compound concentration 1 uM, replicate 1
[6] = 24 h, 1 µM, compound concentration 1 uM, replicate 2
[7] = 24 h, 10 µM, compound concentration 10 uM, replicate 1
[8] = 24 h, 10 µM, compound concentration 10 uM, replicate 2
[9] = 48 h, 1 µM, compound concentration 1 uM, replicate 1
[10] = 48 h, 1 µM, compound concentration 1 uM, replicate 2
[11] = 48 h, 10 µM, compound concentration 10 uM, replicate 1
[12] = 48 h, 10 µM, compound concentration 10 uM, replicate 2

Cl.Cl.OCCOCCN1CCN(C(c2ccccc2)c2ccc(Cl)cc2)CC1 (stereo not drawn) [HYDROXYZINE HYDROCHLORIDE]
Population Apoptotic (%) [1]: 60%
Population Fragmented Nuclei (%) [1]: 29%
Population Healthy Nuclei (%) [1]: 61%
Population Hoechst High Intensity Objects (%) [1]: 0%
Population Membrane Permeable-Phenotype (%) [1]: 11%
Population Mitochondria Different-Phenotype (%) [1]: 4%
Population Mitotic Cells (%) [1]: 40%
Population Normal (%) [1]: 99%
Population Pyknosed Nuclei (%) [1]: 9%
Population Tubulin-Different-Phenotype (%) [1]: 7%
Total Cell Count [1]: 208
Population Apoptotic (%) [2]: 80%
Population Fragmented Nuclei (%) [2]: 13%
Population Healthy Nuclei (%) [2]: 78%
Population Hoechst High Intensity Objects (%) [2]: 1%
Population Membrane Permeable-Phenotype (%) [2]: 9%
Population Mitochondria Different-Phenotype (%) [2]: 6%
Population Mitotic Cells (%) [2]: 20%
Population Normal (%) [2]: 98%
Population Pyknosed Nuclei (%) [2]: 7%
Population Tubulin-Different-Phenotype (%) [2]: 8%
Total Cell Count [2]: 139
Population Apoptotic (%) [3]: 58%
Population Fragmented Nuclei (%) [3]: 20%
Population Healthy Nuclei (%) [3]: 66%
Population Hoechst High Intensity Objects (%) [3]: 1%
Population Membrane Permeable-Phenotype (%) [3]: 9%
Population Mitochondria Different-Phenotype (%) [3]: 10%
Population Mitotic Cells (%) [3]: 41%
Population Normal (%) [3]: 98%
Population Pyknosed Nuclei (%) [3]: 13%
Population Tubulin-Different-Phenotype (%) [3]: 6%
Total Cell Count [3]: 316
Population Apoptotic (%) [4]: 88%
Population Fragmented Nuclei (%) [4]: 26%
Population Hoechst High Intensity Objects (%) [4]: 2%
Population Membrane Permeable-Phenotype (%) [4]: 5%
Population Mitochondria Different-Phenotype (%) [4]: 7%
Population Mitotic Cells (%) [4]: 11%
Population Normal (%) [4]: 97%
Population Pyknosed Nuclei (%) [4]: 6%
Population Tubulin-Different-Phenotype (%) [4]: 7%
Total Cell Count [4]: 141
Population Apoptotic (%) [5]: 96%
Population Fragmented Nuclei (%) [5]: 25%
Population Healthy Nuclei (%) [5]: 63%
Population Hoechst High Intensity Objects (%) [5]: 1%
Population Membrane Permeable-Phenotype (%) [5]: 8%
Population Mitochondria Different-Phenotype (%) [5]: 4%
Population Mitotic Cells (%) [5]: 4%
Population Normal (%) [5]: 98%
Population Pyknosed Nuclei (%) [5]: 10%
Population Tubulin-Different-Phenotype (%) [5]: 7%
Total Cell Count [5]: 232
Population Apoptotic (%) [6]: 77%
Population Fragmented Nuclei (%) [6]: 9%
Population Healthy Nuclei (%) [6]: 77%
Population Hoechst High Intensity Objects (%) [6]: 2%
Population Membrane Permeable-Phenotype (%) [6]: 5%
Population Mitochondria Different-Phenotype (%) [6]: 1%
Population Mitotic Cells (%) [6]: 22%
Population Normal (%) [6]: 97%
Population Pyknosed Nuclei (%) [6]: 12%
Population Tubulin-Different-Phenotype (%) [6]: 1%
Total Cell Count [6]: 148
Population Apoptotic (%) [7]: 73%
Population Fragmented Nuclei (%) [7]: 23%
Population Healthy Nuclei (%) [7]: 63%
Population Hoechst High Intensity Objects (%) [7]: 2%
Population Membrane Permeable-Phenotype (%) [7]: 10%
Population Mitochondria Different-Phenotype (%) [7]: 8%
Population Mitotic Cells (%) [7]: 26%
Population Normal (%) [7]: 97%
Population Pyknosed Nuclei (%) [7]: 12%
Population Tubulin-Different-Phenotype (%) [7]: 4%
Total Cell Count [7]: 359
Population Apoptotic (%) [8]: 61%
Population Fragmented Nuclei (%) [8]: 31%
Population Healthy Nuclei (%) [8]: 60%
Population Membrane Permeable-Phenotype (%) [8]: 12%
Population Mitochondria Different-Phenotype (%) [8]: 13%
Population Mitotic Cells (%) [8]: 38%
Population Pyknosed Nuclei (%) [8]: 7%
Population Tubulin-Different-Phenotype (%) [8]: 9%
Total Cell Count [8]: 168
Population Apoptotic (%) [9]: 89%
Population Fragmented Nuclei (%) [9]: 24%
Population Healthy Nuclei (%) [9]: 62%
Population Hoechst High Intensity Objects (%) [9]: 2%
Population Membrane Permeable-Phenotype (%) [9]: 4%
Population Mitochondria Different-Phenotype (%) [9]: 3%
Population Mitotic Cells (%) [9]: 10%
Population Normal (%) [9]: 97%
Population Pyknosed Nuclei (%) [9]: 13%
Population Tubulin-Different-Phenotype (%) [9]: 4%
Total Cell Count [9]: 300
Population Apoptotic (%) [10]: 90%
Population Fragmented Nuclei (%) [10]: 14%
Population Healthy Nuclei (%) [10]: 76%
Population Membrane Permeable-Phenotype (%) [10]: 5%
Population Pyknosed Nuclei (%) [10]: 8%
Population Tubulin-Different-Phenotype (%) [10]: 0%
Total Cell Count [10]: 230
Population Apoptotic (%) [11]: 83%
Population Fragmented Nuclei (%) [11]: 17%
Population Healthy Nuclei (%) [11]: 68%
Population Hoechst High Intensity Objects (%) [11]: 2%
Population Membrane Permeable-Phenotype (%) [11]: 8%
Population Mitochondria Different-Phenotype (%) [11]: 6%
Population Mitotic Cells (%) [11]: 16%
Population Normal (%) [11]: 97%
Population Pyknosed Nuclei (%) [11]: 13%
Population Tubulin-Different-Phenotype (%) [11]: 4%
Total Cell Count [11]: 456
Population Fragmented Nuclei (%) [12]: 27%
Population Healthy Nuclei (%) [12]: 64%
Population Hoechst High Intensity Objects (%) [12]: 5%
Population Membrane Permeable-Phenotype (%) [12]: 10%
Population Mitochondria Different-Phenotype (%) [12]: 5%
Population Normal (%) [12]: 94%
Population Pyknosed Nuclei (%) [12]: 8%
Population Tubulin-Different-Phenotype (%) [12]: 5%
Total Cell Count [12]: 231
